Results on one compound are retold here after ChEMBL document CHEMBL4602702, “Red-Emitting Dibenzodiazepinone Derivatives as Fluorescent Dualsteric Probes for the Muscarinic Acetylcholine M2 Receptor” (J Med Chem, 2020).

For the assay, the target named is T1, Muscarinic acetylcholine receptor M2 (Homo sapiens) (UniProt P08172).
T1 sequence (whole entry): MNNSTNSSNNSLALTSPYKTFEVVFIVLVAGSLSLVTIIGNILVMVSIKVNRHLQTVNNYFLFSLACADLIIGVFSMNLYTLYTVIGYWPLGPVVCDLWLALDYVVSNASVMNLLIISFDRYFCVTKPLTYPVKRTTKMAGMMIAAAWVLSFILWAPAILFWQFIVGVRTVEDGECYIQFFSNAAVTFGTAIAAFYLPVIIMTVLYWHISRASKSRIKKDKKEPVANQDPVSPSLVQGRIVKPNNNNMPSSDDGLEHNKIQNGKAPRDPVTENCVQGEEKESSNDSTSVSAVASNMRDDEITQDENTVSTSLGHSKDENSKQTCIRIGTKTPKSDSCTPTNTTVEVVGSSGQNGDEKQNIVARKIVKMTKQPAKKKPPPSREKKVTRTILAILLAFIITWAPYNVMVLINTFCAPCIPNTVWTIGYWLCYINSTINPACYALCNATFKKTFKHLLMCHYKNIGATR
The assay can be described thus: Binding affinity to human muscarinic M2 receptor expressed in CHO-K9 cells assessed as dissociation rate constant at 22 +/- 1 degree C preincubated for 180 mins followed by atropine addition by flow cytometric saturation binding study. Type of assay: cell-based. A digest of the protocol:
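Dissociation followed by flow cytometry at 22 °C over 9 h. koff from three-parameter incomplete monophasic decline fit; three or four experiments in duplicate.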
In general terms: Flow cytometry measures light scatter and fluorescence of single cells or particles in a stream.

`CC1(C)C(/C=C/C=C/C=C2/N(CCCCCC(=O)NCCN3CCN(CCCCC4CCN(CC(=O)N5c6ccccc6NC(=O)c6ccccc65)CC4)CC3)c3ccc(S(=O)(=O)O)cc3C2(C)C)=[N+](CCCCS(=O)(=O)[O-])c2ccccc21.O=C(O)C(F)(F)F.O=C(O)C(F)(F)F`: the K worked out at 0.0045 min⁻¹.
